# Shown are actives, neighbours in structure and some others; about 5.4% of the full set was active somewhere.
# EphB4 antag = antagonists of human EphB4-ephrin-B2 interaction; EphB4 LBD / TNYL-RAW-Alexa532 peptide, fluorescence polarization; inhibition, % at 7 µM; 97,000 compounds, 0.15% hits; AID 720;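 active = inhibition above the screen-wide mean inhibition plus 3 SD, cut at about 15% in these data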;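 also: 0% = DMSO wells and 100% = excess unlabeled TNYL-RAW peptide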
# Cav3 T inh = inhibitors of human Cav3.2 T-type calcium channel; Cav3.2-expressing cells, Fluo-4 calcium fluorescence FDSS; stronger effect = lower value; O95180; B-score at 10 µM; 100,000 compounds, 4% hits;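 active = single-dose well whose peak fluorescence ratio is a statistical outlier from its plate by either plate-standardised score or position-corrected B-score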
# hDAT+cocaine = changed human dopamine transporter uptake under cocaine IC80; LLC-PK1 hDAT cells, [14C]-dopamine uptake with cocaine IC80; actives deviate in either direction; B-score at 10 µM; AID 449768; 110,000 compounds, 1.3% hits;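 active = Z score or B-score, a plate-position-corrected score, falls beyond the plate's 99.7% confidence bounds, in either direction; inactive = both scores lie inside the 99.7% bounds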;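 also: scored against the spread of the other compound wells on the same plate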
# Target sequence (Q01959 whole entry, looked up): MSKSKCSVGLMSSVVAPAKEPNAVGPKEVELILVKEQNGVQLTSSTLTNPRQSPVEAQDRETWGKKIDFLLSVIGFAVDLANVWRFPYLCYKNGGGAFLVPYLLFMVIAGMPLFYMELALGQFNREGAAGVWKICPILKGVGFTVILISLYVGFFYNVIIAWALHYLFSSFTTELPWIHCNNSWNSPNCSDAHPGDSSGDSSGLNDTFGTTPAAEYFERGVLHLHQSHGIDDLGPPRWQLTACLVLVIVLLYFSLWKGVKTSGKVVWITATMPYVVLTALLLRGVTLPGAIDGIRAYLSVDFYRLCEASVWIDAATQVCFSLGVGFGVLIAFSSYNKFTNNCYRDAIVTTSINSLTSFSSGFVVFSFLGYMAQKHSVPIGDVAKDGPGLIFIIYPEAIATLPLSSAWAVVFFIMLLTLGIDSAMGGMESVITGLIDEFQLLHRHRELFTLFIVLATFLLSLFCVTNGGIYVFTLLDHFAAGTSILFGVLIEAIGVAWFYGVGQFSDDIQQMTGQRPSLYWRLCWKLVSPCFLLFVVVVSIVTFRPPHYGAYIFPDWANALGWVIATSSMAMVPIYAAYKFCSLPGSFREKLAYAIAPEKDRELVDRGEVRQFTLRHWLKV
# Rev-RRE block = disrupts HIV-1 Rev binding to RRE RNA; Rev peptide-RRE RNA binding, FRET; inhibition, % at 8 µM; 97,000 compounds, 0.79% hits; AID 704;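 active = inhibition above the screen-wide mean plus 3 SD, cut at about 35% in these data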;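 also: 0% = median DMSO wells and 100% = median Neomycin B control wells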
#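 Material: labelled RRE RNA duplex and labelled Rev peptide / Buffer or medium: HEPES pH 7.5 salt buffer with EDTA / Compound dosing: single point, 8 µM final nominal compound concentration / Benchmarks: DMSO low control, neomycin B high control / Timing: 5 min preincubation and 15 min binding, 25 °C / Technique: FRET fluorescence readout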
# An asterisk follows results filed as active; . = no result shown; [ ] = remark or other dose.
SMILES,EphB4 antag,Cav3 T inh,hDAT+cocaine,Rev-RRE block
CCOc1ccc(NC(=O)C(C)Oc2ccccc2C(=O)Nc2ccc(C)c(Cl)c2)cc1 (stereo unspecified),17*,-0.087,2.7*,15
O=C(CSc1ncnc2scc(-c3ccc(Cl)cc3)c12)NCc1ccc2c(c1)OCO2,-2,-0.69,0.69,0
COc1ccc(C2C(C(=O)NCCN3CCOCC3)c3ccccc3C(=O)N2C2CCCCC2)cc1 (stereo unspecified),1,0.96,0.75,7
COc1c(N2C[C@@H]3CCCN[C@@H]3C2)c(F)cc2c(=O)c(C(=O)O)cn(C3CC3)c12,.,.,1.3,.
Cc1[nH]c2ccccc2c1NC(=O)CN1CCN(c2cccc(C(F)(F)F)c2)CC1,10,-8.2*,2.2,9
COc1ccc(NC(=O)N(CCO)Cc2cc3c(C)cc(C)cc3[nH]c2=O)cc1,-2,-0.077,2.9*,2
COc1ccc(C2(C(=O)NCc3ccco3)CCCC2)cc1OC,-2,0.56,0.49,-2
COc1ccc(-c2nn(-c3ccccc3)cc2C(=O)Nc2nccs2)cc1,4,-5.8*,0.03,8
Cc1nn(-c2ccc(F)cc2)c(Cl)c1/C=C(\CC(=O)O)c1nc2ccccc2s1,7,-1.9,1.5,3
CN(C)/C=c1\sc2c(C#N)cc(C(=O)c3ccc(Br)cc3)n2c1=O,.,-6.9*,-0.9,.
CCOC(=O)c1c(C)oc2ccc(O)c(CN(C)C)c12,-2,0.64,0.0025,-4
O=C(CSc1ncc(-c2ccc(F)cc2)n1Cc1ccco1)Nc1ccc2c(c1)OCO2,6,-4.8*,0.0033,8
CCn1c(COc2ccc(C)cc2)nnc1SCC(=O)C(C)(C)C,9,-0.26,-0.81,-2
O=[n+]1c2c(n([O-])c3ccccc31)CCC2,-4,-0.85,0.26,5
Cc1cccc(/C=N\NC(=O)c2sccc2-n2cccc2)c1,-9,-4.1*,1.3,-4
CCC(=O)O[C@]1(C(=O)SCF)[C@H](C)C[C@H]2[C@@H]3C[C@H](F)C4=CC(=O)C=C[C@]4(C)[C@@]3(F)[C@@H](O)C[C@@]21C,.,-0.49,0.43,.
Cc1oc(-c2cccc(Cl)c2)nc1CN1CCC(C(=O)NCc2cccnc2)CC1,-6,1.1,0.91,3
OCC[C@H]1C[C@@H](O)[C@H](O)[C@]2(CCCO2)O1,.,0.2,-0.62,.
N#Cc1nc(COc2ccccc2)oc1N1CCCC1,3,.,.,10
C(=C1/CCCC2=C1Nc1ncnn1C2c1ccccc1)/c1ccccc1 (stereo unspecified),6,-0.02,0.11,9
Cc1c(Cl)cccc1NC(=O)c1cc(C2CC2)on1,-1,-1.6,-0.52,5
COc1ccc(Cl)cc1NC(=O)CCc1ccccc1,8,-4.6*,-0.48,6
CCOc1ccc(C(CC(=O)O)NC(=O)c2ccco2)cc1OC (stereo unspecified),-2,0.15,-0.17,4
O=S(=O)(c1ccccc1)N1CCN(C2CCN(Cc3ccccc3)CC2)CC1,-1,1.1,0.012,2
O=C1N/C(=C\c2ccc(O)cc2)C(=O)c2ccccc21,5,-0.71,-0.28,69*
SMILES,EphB4 antag,Cav3 T inh,hDAT+cocaine,Rev-RRE block
CCC(C)C(=O)Nc1nnc(-c2cccs2)s1 (stereo unspecified),-3,-1.4,0.0064,-3
CCc1ccc(-c2nc(CN3CCC(C(=O)NCCN(CC)c4ccccc4)CC3)c(C)o2)cc1,-3,-7.5*,-0.22,-4
COc1ccccc1N1CCN(C(=O)c2ccc3c(Cl)c4c(nc3c2)CCCC4)CC1,.,-0.72,1.3,.
CCCCNC(=O)CSc1nnc(-c2c[nH]c3ccccc23)n1CC1CCCO1 (stereo unspecified),5,0.6,0.0011,2
O=S1(=O)c2cccc3cccc(c23)N1Cc1nnc(-c2ccccc2Br)o1,16*,-1.6,0.69,11
CCC1SC2=NC(C)=C(C(=O)OCCOC)C(/C=C/c3ccccc3OC)N2C1=O (stereo unspecified),9,-5.8*,-7.6*,9
CC(C)CCNC(=O)c1onc(CSc2ccc(F)c(F)c2)c1C(=O)NCCC(C)C,.,-1.4,-0.28,.
COc1cc(C2C3CN(C)CC=C3C(C#N)=C(N)C2(C#N)C#N)ccc1OC(C)C (stereo unspecified),.,0.25,0.93,.
Cc1c(N=Cc2c(O)n(Cc3ccco3)c(=O)c3ccccc23)c(=O)n(-c2ccccc2)n1C,4,-0.29,1.5,4
O=C(Cn1nnc(-c2ccc(Cl)cc2)n1)NC1CC2CCC1C2 (stereo unspecified),2,-4.6*,-0.6,11
c1ccc(COn2nnc3ccccc32)c(COn2nnc3ccccc32)c1,3,-4.8*,-0.73,10
CCn1c(SCC(=O)Nc2oc(-c3ccccc3)c(-c3ccccc3)c2C#N)nnc1-c1ccco1,-6,-4.7*,-0.86,-4
CCOC(=O)n1c(SCC(N)=O)nc2ccccc21,4,-0.029,1.2,2
Cc1cc(C)cc(N(CC(=O)NCc2ccc3c(c2)OCO3)C(=O)CCC(=O)Nc2ccccn2)c1,-4,-6.1*,0.25,0
CCN(CC)c1ccc2c(c1)oc(=O)c1c(Cl)cc(=O)oc12,2,-0.8,-0.39,129*[fluorescence artefact?]
COc1ccc(N2CCN(C(c3ccccc3OC)c3nnnn3C3CCCC3)CC2)cc1 (stereo unspecified),.,-5.9*,-0.34,.
CCCCCCN(C(=O)CCCCCN1C(=O)NC(c2ccc(Cl)cc2)C(C(=O)OCc2ccccc2)=C1C)C(C(=O)NCCCC)c1ccc(OCC(=O)OC)c(C(=O)OC)c1 (stereo unspecified),.,-1.1,1.1,.
CCOC(=O)C1CCCN(C(=O)CSc2nccn2C)C1 (stereo unspecified),-5,0.43,-3*,1
O=C(NCc1ccco1)c1ccccc1NS(=O)(=O)c1cccs1,0,0.18,-0.1,7
C/C(=N/OC(=O)c1c(F)cccc1F)c1nccs1,-7,-4.7*,-0.4,2
OCCCc1nc2n(n1)C(c1ccccc1Cl)C=C(c1cccs1)N2 (stereo unspecified),-5,-1.5,0.11,92*[fluorescence artefact?]
O=C1C2C(C(=O)N1/N=C/c1cc(Br)cc([N+](=O)[O-])c1O)C1C=CC2C12CC2 (stereo unspecified),-9,-6*,-0.17,4
O=C(NCCSCc1ccco1)Nc1cccc(Cl)c1,-1,-4.5*,-0.66,2
CC(C)OC(=O)CSc1nnc(CNc2ccc(Cl)cc2)n1Cc1ccccc1,-8,-6.7*,0.6,4
Cc1ccc(SCC(=O)NCCSC(C)(C)C)cc1,-8,0.013,2.8,3
S=C(NCCSCc1ccccc1Cl)Nc1ccccc1,0,-6.4*,1.3,4
